Data as given in ChEMBL document CHEMBL3808369, “Identification of Cyproheptadine as an Inhibitor of SET Domain Containing Lysine Methyltransferase 7/9 (Set7/9) That Regulates Estrogen-Dependent Transcription” (J Med Chem, 2016).
Active and inactive are the calls of the source. The calls are words filed in the database; no cut-off is given here.

Tests used:
[1] = molecular target: T1, Histone-lysine N-methyltransferase SETD7 (Homo sapiens) (UniProt Q8WTS6); assay: Inhibition of recombinant his-tagged Set7/9 (unknown origin) expressed in Escherichia coli BL21 (DE3) using GST-fused histone H3 (1 to 57 residues) as substrate preincubated for 1 hr followed by substrate addition measured after 1 hr by Western blot analysis
T1 sequence (whole entry): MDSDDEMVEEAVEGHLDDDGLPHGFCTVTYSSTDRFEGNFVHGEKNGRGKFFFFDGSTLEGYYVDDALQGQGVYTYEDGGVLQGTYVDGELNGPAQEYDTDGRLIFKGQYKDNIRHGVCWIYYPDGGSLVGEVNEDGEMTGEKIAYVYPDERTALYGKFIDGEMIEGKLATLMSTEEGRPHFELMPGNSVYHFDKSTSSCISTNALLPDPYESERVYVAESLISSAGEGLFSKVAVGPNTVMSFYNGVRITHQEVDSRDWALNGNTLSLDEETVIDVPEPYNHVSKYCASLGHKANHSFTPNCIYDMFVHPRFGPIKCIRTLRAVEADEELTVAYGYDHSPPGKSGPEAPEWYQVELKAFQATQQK
Summary of the method: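 His-Set7/9 (0.2 μg/μL) preincubated with or without inhibitor in HMT buffer for 1 h. Then 1 mM SAM and 0.01 μg/μL GST-histone H3 (1−57) were added and incubated 1 h at 37 °C. Reactions were stopped in SDS loading buffer and immunoblotted with an anti-H3K4me1 antibody.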

[2] = molecular target: T1, Histone-lysine N-methyltransferase SETD7 (Homo sapiens); assay: Inhibition of Set7/9 in human MCF7 cells assessed as suppression of beta-estradiol-induced ERE promoter activation at 14 to 43 uM preincubated for 18 hrs followed by beta-estradiol addition measured after 24 hrs by luciferase reporter gene assay; type: cell-based
Summary of the method: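 MCF7 cells held in estrogen-free medium (phenol red-free RPMI, 10% charcoal-stripped FBS) for 3 days. Cells were then transfected with a 3×ERE firefly luciferase reporter plus a TK-Renilla control. Drug added 6 h later; after 18 h, ±10 nM β-estradiol for 24 h. Firefly signal normalised to Renilla, expressed as fold over unstimulated cells. Four independent assays.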

[3] = molecular target: T1, Histone-lysine N-methyltransferase SETD7 (Homo sapiens); assay: Inhibition of Set7/9 in human MCF7 cells assessed as half life of ERalpha at 43 uM by immunoblotting analysis in presence of cycloheximide (reference value: 15.6 +/- 1.2 hrs); type: cell-based
Summary of the method: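 MCF7 cells treated with or without 43 μM drug in the presence of 1 μg/mL cycloheximide for various times. ERα immunoblotted from RIPA lysates and band intensity quantified to derive half-life. Three independent assays.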

[4] = molecular target: T1, Histone-lysine N-methyltransferase SETD7 (Homo sapiens); assay: Inhibition of Set7/9 in human MCF7 cells assessed as ERalpha destabilization at 43 uM for 36 hrs by immunoblotting analysis in presence of proteasome inhibitor MG132; type: cell-based
Summary of the method: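 MCF7 cells treated with or without 43 μM drug for 36 h, then MG132 added for 12 h. Cells lysed by sonication in RIPA buffer with protease inhibitors. ERα read by SDS-PAGE/PVDF immunoblot with chemiluminescent detection.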

[5] = molecular target: T1, Histone-lysine N-methyltransferase SETD7 (Homo sapiens); assay: Non competitive inhibition of recombinant Set7/9 (unknown origin) expressed in Escherichia coli BL21 (DE3) using Ac-KRSK-MCA peptide as substrate and varying SAM preincubated for 1 hr followed by substrate addition measured after 15 mins by Lineweaver-Burk plot analysis
Summary of the method: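 His6-tagged Set7/9 purified by Ni2+ affinity from E. coli BL21(DE3) after induction with 0.1 mM IPTG at 18 °C for 24 h. Kinetics were run in a fluorogenic HMT assay using Ac-KRSK-MCA peptide, with either SAM or peptide concentration varied. Initial velocities were analysed by Lineweaver–Burk plot, four independent assays.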

[6] = molecular target: T2, Histone-lysine N-methyltransferase SETD7 (Homo sapiens, UniProt Q8WTS6); assay: Inhibition of recombinant Set7/9 (unknown origin) expressed in Escherichia coli BL21 (DE3) using Ac-KRSK-MCA peptide/SAM as substrate preincubated for 1 hr followed by substrate addition measured after 15 mins by Dixon plot analysis
T2 sequence (Q8WTS6 whole entry): T1 sequence (whole entry)
Summary of the method: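 Fluorogenic HMT kinetics used recombinant His-Set7/9 expressed in E. coli BL21(DE3) (IPTG 0.1 mM, 18 °C, 24 h) and purified on Ni2+ affinity. The methyl acceptor was Ac-KRSK-MCA and the cofactor was SAM. Ki was obtained from a Dixon plot of initial velocity versus inhibitor. Four independent assays, SD.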

[7] = molecular target: T3, Histone-lysine N-methyltransferase EHMT2 (Homo sapiens) (UniProt Q96KQ7); assay: Inhibition of G9a (unknown origin) by ELISA
T3 sequence (whole entry): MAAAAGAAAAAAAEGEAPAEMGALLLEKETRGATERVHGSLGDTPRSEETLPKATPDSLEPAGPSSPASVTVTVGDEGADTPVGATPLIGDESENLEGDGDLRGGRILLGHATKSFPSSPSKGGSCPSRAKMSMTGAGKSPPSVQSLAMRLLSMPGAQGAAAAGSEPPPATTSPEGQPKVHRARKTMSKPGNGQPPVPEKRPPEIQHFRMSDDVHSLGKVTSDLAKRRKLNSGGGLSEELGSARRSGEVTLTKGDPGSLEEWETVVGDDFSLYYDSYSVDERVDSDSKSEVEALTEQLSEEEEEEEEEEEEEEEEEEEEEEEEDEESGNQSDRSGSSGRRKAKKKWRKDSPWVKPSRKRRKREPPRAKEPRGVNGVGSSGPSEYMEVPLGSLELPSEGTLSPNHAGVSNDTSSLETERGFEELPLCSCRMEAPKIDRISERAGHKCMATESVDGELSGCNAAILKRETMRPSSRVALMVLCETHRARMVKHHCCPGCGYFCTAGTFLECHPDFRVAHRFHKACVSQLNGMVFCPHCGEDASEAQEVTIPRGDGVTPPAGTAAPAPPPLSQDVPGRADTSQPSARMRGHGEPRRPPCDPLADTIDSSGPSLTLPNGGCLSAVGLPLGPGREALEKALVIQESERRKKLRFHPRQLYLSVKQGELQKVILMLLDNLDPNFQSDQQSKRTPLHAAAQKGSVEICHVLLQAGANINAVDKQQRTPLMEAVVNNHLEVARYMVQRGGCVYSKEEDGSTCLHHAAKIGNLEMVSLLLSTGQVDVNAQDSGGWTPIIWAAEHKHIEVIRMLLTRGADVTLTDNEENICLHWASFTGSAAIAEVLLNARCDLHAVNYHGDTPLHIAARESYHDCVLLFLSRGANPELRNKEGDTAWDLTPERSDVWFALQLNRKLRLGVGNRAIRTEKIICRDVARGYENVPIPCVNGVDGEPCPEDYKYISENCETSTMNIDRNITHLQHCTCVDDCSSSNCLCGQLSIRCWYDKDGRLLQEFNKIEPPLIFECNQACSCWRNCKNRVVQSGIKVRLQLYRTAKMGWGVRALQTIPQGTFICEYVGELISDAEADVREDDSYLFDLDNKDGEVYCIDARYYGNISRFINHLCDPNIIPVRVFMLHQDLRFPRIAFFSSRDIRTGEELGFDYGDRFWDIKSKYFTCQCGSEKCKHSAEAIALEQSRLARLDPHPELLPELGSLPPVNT

[8] = molecular target: T3, Histone-lysine N-methyltransferase EHMT2 (Homo sapiens); assay: Inhibition of G9a (unknown origin) by fluorogenic assay

In the case of `CN1CCC(=C2c3ccccc3C=Cc3ccccc32)CC1` [CYPROHEPTADINE], the inhibition [1] is reported as “Active”, the inhibition [2] is reported as “Active” and the T1/2 [3] is reported as 10.3 h. For the same compound, the inhibition [4] was “inactive”, the inhibition [5] was “Active” and the Ki [6] was 15 µM. The inhibition [7] was “Active” and the inhibition [8] was “Active”.
